Data reported in ChEMBL document CHEMBL5712092, “NeuroD1 Dictates Tumor Cell Differentiation in Medulloblastoma” (Cell Rep, 2020).
The source made the active and inactive calls. The rule behind the calls is not given here.

Legend:
Medulloblastoma cell [1] = experiment: Antiproliferative activity in human medulloblastoma cell assessed as decrease in BrdU+ cells at 1 uM after 48 hrs by immunocytochemistry analysis relative to vehicle control; assay type: functional, cell-based
Method in brief: (§1)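 Cultured MB cells were exposed to inhibitor at 1 μM for 48 h, with DMSO as the vehicle control. Cells were pulsed with BrdU for 2 h, then immunostained for BrdU (proliferation) or p27/Kip1 (differentiation), with DAPI nuclear counterstain. Read-out was the percentage of positive cells.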

Medulloblastoma cell [2] = experiment: Induction of cell differentiation activity in human medulloblastoma cell assessed as increase in p27/Kip1+ cells at 1 uM after 48 hrs by immunocytochemistry analysis; assay type: functional, cell-based; method in brief: as §1
Medulloblastoma cell [3] = experiment: Upregulation in NeuroD1 protein expression in human medulloblastoma cell by Western blot analysis; assay type: functional, cell-based
Medulloblastoma cell [4] = experiment: Antiproliferative activity in Ptch1-deficient mouse medulloblastoma cell after 48 hrs by CCK-8 assay; assay type: functional, cell-based
Method in brief: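 MB cells from tumors of 30-week-old Ptch1+/− mice, dissociated by papain digestion and purified on a 35%/65% Percoll gradient. Cells were treated with a range of inhibitor concentrations for 48 h and viability was read by CCK8 assay. IC50 was taken as the concentration giving 50% inhibition of viability.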

[5] = system: Cerebellar granule neurone; experiment: Antiproliferative activity in wild-type mouse SmoA1-expressing cerebellar granule neurone cells at P7 at 2 uM for 48h by immunocytochemistry analysis; assay type: functional, cell-based
Method in brief: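 Cerebellar granule neuron precursors from wild-type pups were infected with SmoA1-GFP lentivirus. 48 h after infection they were treated with inhibitor at 2 μM for 48 h, with DMSO as control. Proliferation was scored as the percentage of EdU+ cells among infected cells by immunostaining.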

Medulloblastoma cell [6] = experiment: Antitumor activity in human medulloblastoma cells xenografted in CB17/SCID mouse at 100 mg/kg po, administered once a day; assay type: functional, organism-based
Medulloblastoma cell [7] = experiment: Antitumor activity in human medulloblastoma cells xenografted in CB17/SCID mouse at 50 mg/kg po, administered once a day; assay type: functional, organism-based
[8] = Toxicity in CB17/SCID mouse xenografted with human medulloblastoma cells asessed as body weight loss at 100 mg/kg po, administered once a day; assay type: organism-based; settings: in vivo
[9] = Toxicity in CB17/SCID mouse xenografted with human medulloblastoma cells asessed as body weight loss at 50 mg/kg po, administered once a day; assay type: organism-based; settings: in vivo
Medulloblastoma cell [10] = experiment: Antitumor activity in human medulloblastoma cells xenografted in CB17/SCID mouse assessed as decrease in Ki67+ cells at 100 mg/kg po, administered once a day by immunocytochemistry analysis; assay type: functional, organism-based
Medulloblastoma cell [11] = experiment: Antitumor activity in human medulloblastoma cells xenografted in CB17/SCID mouse assessed as decrease in Ki67+ cells at 50 mg/kg po, administered once a day by immunocytochemistry analysis; assay type: functional, organism-based
Medulloblastoma cell [12] = experiment: Induction of cell differentiation activity in human medulloblastoma cells xenografted in CB17/SCID mouse assessed as increase in NeuN expression at 100 mg/kg po, administered once a day by immunocytochemistry analysis; assay type: functional, organism-based
Medulloblastoma cell [13] = experiment: Induction of cell differentiation activity in human medulloblastoma cells xenografted in CB17/SCID mouse assessed as increase in NeuN expression at 50 mg/kg po, administered once a day by immunocytochemistry analysis; assay type: functional, organism-based
Medulloblastoma cell [14] = experiment: Increase of apoptosis in human medulloblastoma cells xenografted in CB17/SCID mouse assessed as cleaved caspase-3 expression at 100 mg/kg po, administered once a day by immunocytochemistry analysis; assay type: functional, organism-based
Medulloblastoma cell [15] = experiment: Increase of apoptosis in human medulloblastoma cells xenografted in CB17/SCID mouse assessed as cleaved caspase-3 expression at 50 mg/kg po, administered once a day by immunocytochemistry analysis; assay type: functional, organism-based
Medulloblastoma cell [16] = experiment: Antitumor activity in human medulloblastoma cells xenografted in CB17/SCID mouse assessed as increase in NeuroD1 expression at 100 mg/kg po, administered once a day by Western blot analysis; assay type: functional, organism-based
Mus musculus = experiment: Antitumor activity in human medulloblastoma cells xenografted in CB17/SCID mouse assessed as increase in NeuroD1 expression at 50 mg/kg po, administered once a day by Western blot analysis; assay type: functional, organism-based

IC50 (Medulloblastoma cell [4]) [µM]	SMILES	Activity (Medulloblastoma cell [1])	Activity (Medulloblastoma cell [2])	Activity (Medulloblastoma cell [3])	Activity [5]	Activity (Medulloblastoma cell [6])	Activity (Medulloblastoma cell [7])	Activity [8]	Activity [9]	Activity (Medulloblastoma cell [10])	Activity (Medulloblastoma cell [11])	Activity (Medulloblastoma cell [12])	Activity (Medulloblastoma cell [13])	Activity (Medulloblastoma cell [14])	Activity (Medulloblastoma cell [15])	Activity (Medulloblastoma cell [16])	Activity (Mus musculus)
2.08	CCCc1cc(C)[nH]c(=O)c1CNC(=O)c1cc(-c2ccc(N3CCN(C(C)C)CC3)nc2)cc2c1cnn2C(C)C	Active	Active	Active	Active	Active	Active	Non-Toxic	Non-Toxic	Active	Active	Active	Active	Active	Active	Active	Active
4.64	CC[C@H](C)n1cc(C)c2c(C(=O)NCc3c(C)cc(C)[nH]c3=O)cc(-c3ccc(N4CCNCC4)nc3)cc21 [GSK2816126]	Active	Active	Active	Active	Active	Active	Non-Toxic	Non-Toxic	Active	Active	Active	Active	Active	Active	Active	Active
8.74	CCN(c1cc(-c2ccc(CN3CCOCC3)cc2)cc(C(=O)NCc2c(C)cc(C)[nH]c2=O)c1C)C1CCOCC1 [TAZEMETOSTAT]	Active	Active	Active	Active	Active	Active	Non-Toxic	Non-Toxic	Active	Active	Active	Active	Active	Active	Active	Active
